Screening results from PubChem.
A selection: hits, their analogues and other compounds. The true share with any hit is near 3.8%.
Exocytosis inh: blocks lytic granule exocytosis; inhibition, % at 10 µM; TALL-104 LAMP-1 surface exposure, flow cytometry; cells stimulated with thapsigargin and PMA; AID 651702; 360,000 compounds, 0.66% hits;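 active = inhibition above about 55%, limit read from the data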
MPTP inh: blocks calcium-induced mitochondrial swelling; isolated mouse mitochondria, Ca2+ swelling absorbance, 30 min; inhibition, % at 10 µM; 360,000 compounds, 1.4% hits;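 active = inhibition of 50% or more, scaled per plate between neutral and stimulator controls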;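 note: 0% = DMSO wells given calcium and 100% = 1 mM EGTA wells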
V-ATPase pH: regulators of yeast V-ATPase proton transport | S. cerevisiae, pHLuorin cytosolic pH fluorescence | response, % at 10 µM | 350,000 compounds, 0.37% hits; in the data active = response mostly above about 7.3%, no sharp cut-off; inactive = mostly below about 5.4%; note: actives read high
rCAG binder: r(CAG) repeat RNA binding | inhibition, % at 3 µM | AID 651821 | TO-PRO-1 dye displacement fluorescence | 370,000 compounds, 1.3% hits;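 active = inhibition above the plate cutoff, the mean of all test compounds on that plate plus 3 SD, cut at about 35% in these data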;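 note: 0% = DMSO alone and 100% = 100 µM mitoxantrone as full dye displacement; higher means more dye released from RNA so lower well fluorescence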
T cell HTS: modulates CD8 T cell binding to vesicles; 2C CD8+ T cell-vesicle binding, flow cytometry; hits give low values; AID 2052; 330,000 compounds, 0.068% hits; response (vesicle binding), % at 7 µM;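 active = response, share of CD8 T cells binding vesicles, and their 90th percentile fluorescence all below set limits, cut at about 80% in these data, passing the limit was not always enough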;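 note: values below 100% mean blocked vesicle binding to the CD8+ T cells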
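material = purified 2C TCR transgenic mouse naive CD8+ T cells | controls = Unloaded micro-vesicles (low), QL9 vesicles with 0.7% DMSO (high) | detection = cytometric PE anti-B7-1 and Alexa647 anti-CD8 signals after 1% paraformaldehyde fixation | incubation = binding step 1.5 h, 37 °C, antibody labelling 20 min, ice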
B2AR ag: human beta-2 adrenergic receptor agonism by FAP. P07550. Am2.2-beta2AR cells, FAP receptor internalization, flow cytometry. response, % (test concentration not listed). 340,000 compounds, 0.43% hits. AID 504454;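 active = response above a set limit, near 3 SD of response in nonfluorescent compounds, cut at about 42% in these data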
Target sequence (P07550 whole entry, looked up): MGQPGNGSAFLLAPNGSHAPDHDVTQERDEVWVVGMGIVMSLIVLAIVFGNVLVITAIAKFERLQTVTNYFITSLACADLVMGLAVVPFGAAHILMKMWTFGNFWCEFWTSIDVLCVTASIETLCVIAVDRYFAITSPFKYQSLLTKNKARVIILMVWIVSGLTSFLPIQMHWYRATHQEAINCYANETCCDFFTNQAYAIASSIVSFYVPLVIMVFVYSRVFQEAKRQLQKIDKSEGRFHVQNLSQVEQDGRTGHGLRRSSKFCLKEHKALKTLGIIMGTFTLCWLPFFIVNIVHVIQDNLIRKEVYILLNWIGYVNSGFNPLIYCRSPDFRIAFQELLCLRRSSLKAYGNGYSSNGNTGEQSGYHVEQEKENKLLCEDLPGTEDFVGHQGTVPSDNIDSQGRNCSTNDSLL
rCAG bind conf: r(CAG) RNA repeat binding, confirmation; shares compounds with rCAG binder; TO-PRO-1 dye displacement fluorescence; inhibition, % at 3 µM; 4,300 compounds, 70% hits; AID 652065;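 active = inhibition above a per-plate cutoff, the mean inhibition of sample wells plus 3 SD, cut at about 35% in these data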;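 note: loss of TO-PRO-1 fluorescence as compound displaces dye from 1x1 AA loop RNA; 0% = DMSO only wells and 100% = 100 µM mitoxantrone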
dCAG dye counter: counter-screen for rCAG RNA binders: DNA CAG dye complex inhibitors; shares compounds with rCAG binder; d(CAG) DNA oligo TO-PRO-1 dye displacement, fluorescence; inhibition, % at 3 µM; 4,300 compounds, 94% hits; AID 652068;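 active = inhibition above its plate's cutoff, the mean test-well inhibition plus 3 SD, cut at about 4.8% in these data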;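 note: 0% = DNA dye mix with DMSO and 100% = 100 µM mitoxantrone; hits displace the dye from DNA and so lower well fluorescence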
DNA CAG DR: DNA CAG dye complex inhibition, dose response counter-screen; shares compounds with rCAG binder; DNA CAG/GTC duplex TO-PRO-1 dye displacement fluorescence; IC50, µM; 250 compounds, 20% hits; AID 686960; in the data active = IC50 below about 10 µM
The depositor's hits bear a star; i = inactive; x = no result shown.

SMILES	Exocytosis inh	MPTP inh	V-ATPase pH	rCAG binder	T cell HTS	B2AR ag	rCAG bind conf	dCAG dye counter	others
Cn1ncc2c(Nc3cccc(Cl)c3)nc(Nc3cccc(Cl)c3)nc21	13	2	-1	36*	74	7	21	7.5*
COc1ccc(N2CCc3c(C)nc4c(OC)cc(OC)cc4c32)cc1	11	36	0	13	152	-2	x	x
O=C(OCc1cn(Cc2cccc(C(F)(F)F)c2)nn1)N1CCOCC1	x	x	x	0	x	x	x	x
COCCN1C(=O)Cc2c1nc(N)c1c(N)nc(N3CCN(c4ccc(F)cc4)CC3)c(C#N)c21	-3	2	0	38*	477	15	22	15*
O=C(O)c1ccccc1C(=O)N1N=C2/C(=C/c3cccc([N+](=O)[O-])c3)CCCC2C1c1cccc([N+](=O)[O-])c1 (stereo not drawn)	-1	4	-1	52*	223	-1	73*	30*
CCC(Oc1ccc(C)cc1)C(=O)Nc1ccc(S(=O)(=O)Nc2nccs2)cc1 (stereo not drawn)	7	-1	-3	53*	347	10	33	8.8*
Cc1ccc2[nH]c(=O)c(CN(CCCN(C)C)C(=O)Nc3ccc(Cl)cc3)cc2c1	14	0	-1	0	585	19	x	x
COc1ccc(N(Cc2ccccc2)S(=O)(=O)c2cc(C(=O)O)ccc2Cl)cc1	0	2	-3	53*	207	-7	42*	8.9*
CCC(C)Oc1ccc(/C=C/c2[nH]c(=O)[nH]c(=O)c2[N+](=O)[O-])cc1OC (stereo not drawn)	-3	1	0	36*	383	12	24	4.9*
C/C=C1\NC(=O)[C@H](C)NC(=O)[C@@H](NC(=O)[C@@H](Cc2ccc(O)cc2)NC(=O)[C@@H](NC(=O)/C(C)=C/C)C(C)C)[C@@H](C)OC(=O)[C@H](CCCCc2ccc(O)cc2)NC(=O)[C@@H](CCC(=O)O)NC1=O	28	-1	0	36*	221	4	34	6.7*
COc1ccc2c(c1)CCCN2C(=O)C1CCCN(S(=O)(=O)c2ccc(Cl)s2)C1 (stereo not drawn)	x	x	x	1	x	x	x	x
COc1ccccc1C(=O)Nc1ccc(S(=O)(=O)Nc2onc(C)c2C)cc1	4	1	-3	13	470	5	x	x
O=C(NCCc1c[nH]c2ccccc12)OCc1cn(-c2ccc(F)cc2)nn1	x	x	x	7	x	x	x	x
CCCc1cc(=O)[nH]c(SCC(=O)Nc2cc(S(=O)(=O)N(CC)c3ccccc3)ccc2Cl)n1	-3	6	-1	60*	295	0	56*	20*
CCC(C)[C@H](NC(=O)[C@H](CC(C)C)NC(=O)OC(C)(C)C)C(=O)N[C@@H](Cc1ccccc1)C(=O)OC (stereo partly drawn)	x	x	x	3	x	x	x	x
CCCC[C@@H]1C(=O)N2N=Cc3cc4ccccc4cc3[C@H]2N2N=Cc3cc4ccccc4cc3[C@@H]12	x	x	x	12	x	x	x	x
Cc1ccc(S(=O)(=O)Nc2ccc3c(c2)C(=O)c2ccccc2-3)cc1	3	1	x	37*	x	x	31	7.0*
CCOc1ccc(/C=C/C(=O)c2cc(Br)ccc(=O)c2O)cc1	3	4	-2	61*	842	15	47*	22*
O=C(OCc1cn(Cc2ccc(F)c(F)c2)nn1)N1CCCC1	x	x	x	0	x	x	x	x
C/C(=N\NC(=O)c1cc(O)ccc1O)c1cccc(NC(=O)c2ccc(Cl)cc2)c1	14	-2	0	37*	140	11	25	8.3*
CCCOC(=O)Cn1cnc2scc(-c3ccc(C)cc3)c2c1=O	4	0	0	0	211	-7	x	x
C/C(=N\Nc1ccc(Cl)c(C(=O)O)c1)c1ccc(Br)s1	13	1	1	43*	412	13	48*	13*
O=C(Nc1sc2c(c1C(=O)O)CCCCC2)c1ccccc1F	0	4	3	36*	499	-10	20	4
COc1cc(/C=C2/C(=O)NN(c3cccc(C)c3)C2=O)ccc1OC(=O)c1ccco1	-9	5	1	45*	220	7	70*	30*	DNA CAG DR=i
Cc1ccc(C)c(NC(=S)NC(NC(=O)Cc2ccccc2)C(Cl)(Cl)Cl)c1 (stereo not drawn)	-1	1	1	2	238	1	x	x
SMILES	Exocytosis inh	MPTP inh	V-ATPase pH	rCAG binder	T cell HTS	B2AR ag	rCAG bind conf	dCAG dye counter	others
COc1ccc2nc(N3C(=O)C(O)=C(C(=O)c4ccco4)C3c3ccc(OC)c(OC)c3)sc2c1 (stereo not drawn)	-3	-1	x	56*	x	x	69*	25*	DNA CAG DR=i
Cc1cc2nc(CCN(C(=S)NCC3CCCO3)C3CCCC3)[nH]c2cc1C (stereo not drawn)	-1	-1	0	-2	290	-5	x	x
CCc1nnc(NS(=O)(=O)c2ccc(NC(=O)c3ccc(Cl)cc3)cc2)s1	-3	0	-3	43*	212	3	33	9.1*
O=[N+]([O-])c1ccc2c(c1)Cc1cc(F)ccc1-2	7	1	-3	2	x	8	x	x
CCN(C(=O)CSc1nc2n[nH]c(C)c2c(=N)n1-c1ccc(Cl)c(C)c1)c1cccc(C)c1	30	-2	4	7	313	23	x	x
O=C1C(=Cc2cccn2-c2ccccc2)C(=O)c2ccccc21	-5	0	-3	13	643	-3	x	x
CCOC(=O)c1sc(N2C(=O)C(O)=C(C(=O)c3ccc(C)o3)C2c2cccc([N+](=O)[O-])c2)nc1C (stereo not drawn)	4	0	-1	55*	254	6	78*	42*
COC(=O)[C@]12C[C@H](CC(=O)NCCCN3CCCC3=O)C(=O)N(Cc3ccccc3)C1=C[C@H](COCc1ccccc1)O[C@@H]2C	x	x	x	0	x	x	x	x
COC(=O)[C@]12C[C@H](CC(=O)N3CCN(C(=O)c4ccco4)CC3)C(=O)N(Cc3ccccc3)C1=C[C@H](C1CCCC1)O[C@@H]2C	x	x	x	4	x	x	x	x
OCCNC(=S)Nc1ccc(Cl)c(Cl)c1	0	12	0	-1	157	1	x	x
S=c1[nH]nc(-c2c[nH]c3ccccc23)o1	0	-1	-1	-2	176	14	x	x
O=C(O)CCN1C(=O)/C(=C\c2cccc(OCC(=O)Nc3ccc(Cl)cc3)c2)SC1=S	-2	39	-1	71*	73	9	82*	43*
O=C(O)CC(NC(=O)C1c2ccccc2Oc2ccccc21)c1ccc(OC2CCCC2)cc1 (stereo not drawn)	-2	-1	2	50*	403	-1	48*	12*
O=C(CN1CCc2onc(-c3ccc(-n4cc(COc5ccc([N+](=O)[O-])cc5)nn4)cc3)c2C1=O)N1CCOCC1	x	x	x	13	x	x	x	x
